According to ChEMBL document CHEMBL1121685, “Development of new mitomycin C and porfiromycin analogues” (J Med Chem, 1981):

Key:
[1] = tested on: Mus musculus; experiment: Effect of compound on total white blood cell count in BDG1 male mice, after intraperitoneal administration at a dose of 12.57 mg/kg on day 5; format: functional
In short: (§1)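 BDG₁ male mice received a single ip dose on day 0. The dose series topped out at the LD₅₀ level, or at twice the optimal dose for some agents. Total white blood cell count was taken on days 3, 5 and 7 and expressed as % change from untreated controls. Significance was set at p ≤ 0.05 or p ≤ 0.01.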

[2] = tested on: Mus musculus; experiment: Effect of compound on total white blood cell count in BDG1 male mice, after intraperitoneal administration at a dose of 12.57 mg/kg on day 7; format: functional; in short: as §1
[3] = tested on: Mus musculus; experiment: Effect of compound on total white blood cell count in BDG1 male mice, after intraperitoneal administration at a dose of 12.57 mg/kg on day 3; format: functional; in short: as §1
[4] = tested on: Mus musculus; experiment: Effect of compound on total white blood cell count in BDG1 male mice, after intraperitoneal administration at a dose of 17 mg/kg on day 3; format: functional
In short: (§2)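 Single ip dose given on day 0 to BDG1 male mice over a descending dose series. Total white blood cell count is expressed as % change from untreated control on days 3, 5 and 7. Significance is flagged at p ≤ 0.05 and p ≤ 0.01.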

[5] = tested on: Mus musculus; experiment: Effect of compound on total white blood cell count in BDG1 male mice, after intraperitoneal administration at a dose of 17 mg/kg on day 5; format: functional; in short: as §2
[6] = tested on: Mus musculus; experiment: Effect of compound on total white blood cell count in BDG1 male mice, after intraperitoneal administration at a dose of 17 mg/kg on day 7; format: functional; in short: as §2
[7] = organism: Mus musculus; experiment: Half-wave potential produced by the compound at their optimal dose; format: functional; parameters: unit not given here
[8] = tested on: Mus musculus; experiment: Effect of compound on total white blood cell count in BDG1 male mice, after intraperitoneal administration at a dose of 9.56 mg/kg on day 3; format: functional
In short: (§3)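 Single ip dose given on day 0 to BDG₁ male mice. Total white blood cell count measured on days 3, 5 and 7, expressed as % change from control. Highest dose was at the LD₅₀, or at twice the optimal dose where so footnoted. Significance reported at p ≤ 0.05 and p ≤ 0.01. D marks death of one or more mice.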

[9] = tested on: Mus musculus; experiment: Effect of compound on total white blood cell count in BDG1 male mice, after intraperitoneal administration at a dose of 9.56 mg/kg on day 5; format: functional; in short: as §3
[10] = tested on: Mus musculus; experiment: Effect of compound on total white blood cell count in BDG1 male mice, after intraperitoneal administration at a dose of 9.56 mg/kg on day 7; format: functional; in short: as §3
[11] = tested on: Mus musculus; experiment: Minimum effective dose that show activity against P-388 murine leukemia cells in CDF1 female mice, after intraperitoneal administration (optimal dose is 12.8 mg/kg); format: functional; details: P388, ip, read-out: MED
In short: (§4)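 10⁶ P-388 ascites cells implanted ip in CDF₁ female mice. Six mice per dose, 10 saline-injected controls, and a concurrent mitomycin C reference group. %T/C = median survival time of treated/control × 100. MED is the lowest dose giving %T/C > 125. Therapeutic ratio = optimal dose/MED.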

[12] = tested on: Mus musculus; experiment: Antitumor activity against P-388 murine leukemia cells in CDF1 female mice after intraperitoneal administration at the specified optimal dose of 12.8 mg/kg; format: functional
[13] = Therapeutic ratio is expressed as ratio of optimal dose and minimum effective dose; format: ADME; details: mouse; read-out: TR; in short: as §4
[14] = tested on: Mus musculus; experiment: Effect of compound on total white blood cell count in BDG1 male mice, after intraperitoneal administration at a dose of 68.0 mg/kg on day 3; format: functional; in short: as §3
[15] = tested on: Mus musculus; experiment: Effect of compound on total white blood cell count in BDG1 male mice, after intraperitoneal administration at a dose of 68.0 mg/kg on day 5; format: functional; in short: as §3
[16] = tested on: Mus musculus; experiment: Effect of compound on total white blood cell count in BDG1 male mice, after intraperitoneal administration at a dose of 68.0 mg/kg on day 7; format: functional; in short: as §3
[17] = tested on: Mus musculus; experiment: Effect of compound on total white blood cell count in BDG1 male mice, after intraperitoneal administration at a dose of 51 mg/kg on day 5; format: functional; in short: as §3
[18] = tested on: Mus musculus; experiment: Effect of compound on total white blood cell count in BDG1 male mice, after intraperitoneal administration at a dose of 51 mg/kg on day 3; format: functional; in short: as §3
[19] = tested on: Mus musculus; experiment: Effect of compound on total white blood cell count in BDG1 male mice, after intraperitoneal administration at a dose of 51 mg/kg on day 7; format: functional; in short: as §3
[20] = tested on: Mus musculus; experiment: Effect of compound on total white blood cell count in BDG1 male mice, after intraperitoneal administration at a dose of 1.3 mg/kg on day 5; format: functional; in short: as §1
[21] = tested on: Mus musculus; experiment: Effect of compound on total white blood cell count in BDG1 male mice, after intraperitoneal administration at a dose of 1.3 mg/kg on day 7; format: functional; in short: as §1
[22] = tested on: Mus musculus; experiment: Effect of compound on total white blood cell count in BDG1 male mice, after intraperitoneal administration at a dose of 1.3 mg/kg on day 3; format: functional; in short: as §1
[23] = tested on: Mus musculus; experiment: Effect of compound on total white blood cell count in BDG1 male mice, after intraperitoneal administration at a dose of 1.7 mg/kg on day 3; format: functional; in short: as §1
[24] = tested on: Mus musculus; experiment: Effect of compound on total white blood cell count in BDG1 male mice, after intraperitoneal administration at a dose of 1.7 mg/kg on day 5; format: functional; in short: as §1
[25] = tested on: Mus musculus; experiment: Effect of compound on total white blood cell count in BDG1 male mice, after intraperitoneal administration at a dose of 1.7 mg/kg on day 7; format: functional; in short: as §1
[26] = organism: Mus musculus; experiment: Degree of leukopenia produced by compound is assessed form Percent change in white cells on days 5; format: functional; in short: as §1
[27] = tested on: Mus musculus; experiment: Effect of compound on total white blood cell count in BDG1 male mice, after intraperitoneal administration at a dose of 0.96 mg/kg on day 3; format: functional; in short: as §1
[28] = tested on: Mus musculus; experiment: Effect of compound on total white blood cell count in BDG1 male mice, after intraperitoneal administration at a dose of 0.96 mg/kg on day 5; format: functional; in short: as §1
[29] = tested on: Mus musculus; experiment: Effect of compound on total white blood cell count in BDG1 male mice, after intraperitoneal administration at a dose of 0.96 mg/kg on day 7; format: functional; in short: as §1
[30] = tested on: Mus musculus; experiment: Minimum effective dose that show activity against P-388 murine leukemia cells in CDF1 female mice, after intraperitoneal administration (optimal dose is 3.2 mg/kg); format: functional; details: P388, ip, read-out: MED; in short: as §4
[31] = tested on: Mus musculus; experiment: Antitumor activity against P-388 murine leukemia cells in CDF1 female mice after intraperitoneal administration at the specified optimal dose of 3.2 mg/kg; format: functional

SMILES: C#CCNC1=C(C)C(=O)C2=C(C1=O)[C@H](COC(N)=O)C1(OC)[C@@H]3N[C@@H]3CN21 (stereo not given in full)
- Change [1]: -69%
- Change [2]: -52%
- Change [3]: -68%
- Change [4]: -80%
- Change [5]: -75%
- Change [6]: -73%
- E1/2 [7]: -0.41
- Change [8]: -59%
- Change [9]: -56%
- Change [10]: -28%
- minimal effective dose [11]: 0.2 mg/kg
- T/C [12]: 358%
- selectivity ratio [13]: 64

SMILES: COC12[C@@H]3N[C@@H]3CN1C1=C(C(=O)C(NCCCl)=C(C)C1=O)[C@@H]2COC(N)=O (stereo not given in full)
- Change [14]: -71%
- Change [15]: -63%
- Change [16]: -35%
- Change [17]: -61%
- Change [18]: -55%
- Change [19]: -23%
- T/C [12]: 190%
- selectivity ratio [13]: 8

SMILES: COC1=C(C)C(=O)C2=C(C1=O)[C@@H](COC(N)=O)[C@@]1(OC)[C@H]3N[C@H]3CN21 [MITOMYCIN A]
- Change [20]: -15%
- Change [21]: -9%
- Change [22]: -12%
- Change [23]: -28%
- Change [24]: -24%
- Change [25]: 5%
- Change [26]: -2%
- Change [27]: -11%
- Change [28]: -25%
- Change [29]: 4%
- E1/2 [7]: -0.21
- minimal effective dose [30]: 0.05 mg/kg
- T/C [31]: 180%
- selectivity ratio [13]: 64
